Measurements from PubChem BioAssay AID504382 (The Scripps Research Institute Molecular Screening Center, 2011).
Out of some 2,500 compounds screened, about 460 (18%) were called active. Only a sample is shown. A number with no mark means an inactive call.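 Rule for the calls: active = mean activation above a cutoff of low control average plus 3 SD from the earlier screen (cut at about 12% in these data); inactive = the rest.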

Assay: compound fluorescence interference without thin filaments, confirmation, artefact control for cardiac RTF calcium sensitizer project, biochemical (AID 504382)
Conditions: IANBD fluorescence interference counterscreen, buffer, EC20 Ca2+; at 7.2 µM; active compounds read high; scaled: EC20 calcium 0, EC100 calcium 100
How it was run: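 Medium: MOPS buffer, 190 mM, with KCl, MgCl2, EGTA, NTA, DTT, pH 7.20; Dosing: one dose of 7.2 µM, 0.7% DMSO; Probe or stimulus: calcium at EC20 level, 0.472 mM final; Incubation: 15 min, 25 °C; Evaluation: compound fluorescence interference relative to control well signal range; Signal: fluorescence, 480/540 nm.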

Structure (SMILES)	fluorescence artifact activation
Cc1c(O)ccc(/C(Cc2ccc3ccccc3n2)=N\N)c1O	-0.02%
CS(=O)(=O)N(CC(=O)NCCSCc1ccccc1)c1ccccc1	0.13%
O=C(COC(=O)C1(c2ccccc2F)CCCC1)Nc1ncc(C(F)(F)F)cc1Cl	-0.01%
O=C(c1cn(-c2ccccc2)nc1-c1ccc(Br)cc1)N1CCOCC1	0.32%
O=[n+]1c2c(n([O-])c3cc(F)c(N4CCCC4)cc31)CCC2	18.6% (active)
Cc1cc(NS(C)(=O)=O)c(=O)n(Cc2cccc(F)c2)c1	0.35%
CN(CC(=O)Nc1ccccc1Cl)C(=O)c1cc(=O)[nH]c2ccccc12	17.4% (active)
CCCCCC(C)NC(=S)NC(=O)c1cc(S(=O)(=O)N2CCOCC2)ccc1C (stereo not given)	0.05%
CC(=O)Oc1ccc(NC(=O)Cc2ccccc2)c(C(=O)O)c1	4.96%
COc1ccc(OC)c(S(=O)(=O)N2CCC(C(=O)NCc3ccccn3)CC2)c1	1.09%
CN(C)c1ccc(/C=C/c2cc[n+](C)cc2)cc1	14.5% (active)
C=C[C@@](C)(O)CC[C@@H]1[C@@]2(C)CCCC(C)(C)[C@@H]2CC[C@@]1(C)O	0.16%
O=S(=O)(c1ccc(F)cc1)N1CN(Cc2ccco2)c2nc3ccccc3nc21	8.07%
Cc1cc(C)c[n+](-c2[nH]c(=O)sc2/C=N/NC([S-])=Nc2ccccc2)c1	0.17%
COC(=O)N1c2ccccc2CCc2ccccc21	1.49%
CCOc1ccc(C2C(C#N)=C(N)SC(N)=C2C#N)c(OCC)c1	0.05%
COc1ccc(/C=C2/SC(c3ccc(C)cc3)=NC2=O)cc1OC	6.74%
C[C@H](CO)N1C[C@H](C)[C@@H](CN(C)Cc2ccc(Oc3ccccc3)cc2)Oc2c(NC(=O)C3CC3)cccc2C1=O	20.1% (active)
O=C(Cn1c(C(F)(F)F)nc2ccccc21)NCCN1CCCC1	0.11%
CCCCc1ccc(NC(=O)N2CCNC(=O)C2CC(=O)Nc2ccsc2C(=O)OC)cc1 (stereo not given)	-0.11%
COc1ccc(/C=N/Nc2ncc(C(F)(F)F)cc2Cl)cc1OC	-0.02%
CCN1/C(=C/c2ccc3cc(C)ccc3[n+]2CC)Sc2ccc3sccc3c21	0.99%
Cc1c(C=O)c2ccccn2c1C(=O)c1cccs1	3.43%
COc1cc(CCCN2C(=S)NC[C@@H]2CC2CCCCC2)cc(OC)c1OC	7.7%
Cc1cc(=O)oc(C)c1C(=O)Nc1ccc2ncccc2c1	0.24%
